Active and inactive are the calls of the source. The calls are words filed in the database; no cut-off is given here.
Columns and labels:
SK-BR-3 [1] = experiment: Cell cycle arrest in human SK-BR-3 cells assessed as accumulation at S phase at 5 uM after 6 hrs using propidium iodide staining by FACS analysis; type: functional
OVCAR-5 = experiment: Growth inhibition of human OVCAR5 cells after 48 hrs by SRB assay; type: functional
SK-BR-3 [2] = experiment: Cell cycle arrest in human SK-BR-3 cells assessed as accumulation at G2/M phase at 0.10 uM after 18 hrs using propidium iodide staining by FACS analysis; type: functional
Procedure, shortened: (§1)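 SKBR-3 cells in RPMI1640 with 10% heat-inactivated FBS at 37 °C and 5% CO₂ were treated for the stated times. Cells were fixed overnight in 70% EtOH at −20 °C, then stained with propidium iodide buffer (38 mM sodium citrate pH 7.5, 69 µM PI, 120 µg/mL RNase A) for 15 min at room temperature in the dark. Up to 1×10⁴ gated cells were analyzed by flow cytometry, giving percent distribution per phase.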

SK-BR-3 [3] = experiment: Cell cycle arrest in human SK-BR-3 cells assessed as accumulation at Sub-G1 phase at 0.50 uM after 12 hrs using propidium iodide staining by FACS analysis; type: functional
SF-539 = experiment: Growth inhibition of human SF539 cells after 48 hrs by SRB assay; type: functional
HT-29 [4] = experiment: Antitumor activity against human HT-29 cells xenografted in BALB/c athymic nu/nu mouse assessed as decrease in tumor size at 5 mg/kg/day, ip administered 5 times per week for 3 weeks; type: functional, organism-based
Procedure, shortened: (§2)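 Athymic BALB/c nu/nu mice received s.c. HT29 cells in Matrigel, 200 µL per site at two flank sites. Treatment started at ~200 mm³: 5 mg/kg/d i.p., five times weekly for three weeks, in 1% DMSO/sesame oil; controls got vehicle. Three mice per group. Tumors were measured twice weekly by caliper, volume = width²×length/2. Tumors were excised and weighed at the end.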

UACC-257 = experiment: Growth inhibition of human UACC257 cells after 48 hrs by SRB assay; type: functional
RXF 393 = experiment: Growth inhibition of human RXF393 cells after 48 hrs by SRB assay; type: functional
DU-145 = experiment: Growth inhibition of human DU145 cells after 48 hrs by SRB assay; type: functional
SK-BR-3 [5] = experiment: Cell cycle arrest in human SK-BR-3 cells assessed as accumulation at G1 phase at 5 uM after 18 hrs using propidium iodide staining by FACS analysis; type: functional; procedure, shortened: as §1
HT-29 [6] = experiment: Cytotoxicity against human HT-29 cells after 48 hrs by MTT assay; type: functional, cell-based; details: HT-29, 48 h
Procedure, shortened: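 HT29 cells (ATCC) kept in RPMI1640 with 10% heat-inactivated FBS, L-glutamine and pyruvate at 37 °C, 5% CO2. Cells plated 24 h, then exposed 48 h to graded compound concentrations in DMSO (0.1% final) beside vehicle controls. Incubated 2 h with 0.5 mg/ml MTT, formazan dissolved in DMSO, A570 read. Six replicates; IC50 from viability.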

CAKI-1 = experiment: Growth inhibition of human Caki1 cells after 48 hrs by SRB assay; type: functional
Malme-3M = experiment: Growth inhibition of human MALME-3M cells after 48 hrs by SRB assay; type: functional
786-0 = experiment: Growth inhibition of human 786-0 cells after 48 hrs by SRB assay; type: functional
KM12 = experiment: Growth inhibition of human KM12 cells after 48 hrs by SRB assay; type: functional
SK-BR-3 [7] = experiment: Cell cycle arrest in human SK-BR-3 cells assessed as accumulation at S phase at 0.10 uM after 6 hrs using propidium iodide staining by FACS analysis; type: functional; procedure, shortened: as §1
NCI/ADR-RES = experiment: Growth inhibition of human NCI/ADR-RES cells after 48 hrs by SRB assay; type: functional
T47D = experiment: Growth inhibition of human T47D cells after 48 hrs by SRB assay; type: functional
SK-BR-3 [8] = experiment: Cell cycle arrest in human SK-BR-3 cells assessed as accumulation at Sub-G1 phase at 5 uM after 12 hrs using propidium iodide staining by FACS analysis; type: functional
SK-BR-3 [9] = experiment: Cell cycle arrest in human SK-BR-3 cells assessed as accumulation at G2/M phase at 0.50 uM after 24 hrs using propidium iodide staining by FACS analysis; type: functional; procedure, shortened: as §1
SK-BR-3 [10] = experiment: Cell cycle arrest in human SK-BR-3 cells assessed as accumulation at S phase at 5 uM after 3 hrs using propidium iodide staining by FACS analysis; type: functional
HT-29 [11] = experiment: Antitumor activity against human HT-29 cells xenografted in BALB/c athymic nu/nu mouse assessed as decrease in tumor weight at 5 mg/kg/day, ip administered 5 times per week for 3 weeks; type: functional, organism-based; procedure, shortened: as §2
[12] = AUC (0 to t) in Sprague-Dawley rat at 20 mg/kg, ip; type: ADME, organism-based; set-up: dose 20 mg/kg, route intraperitoneal; details: plasma
Procedure, shortened: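 Male Sprague–Dawley rats (300–350 g), n=3, fasted overnight with water available, given a single 20 mg/kg i.p. dose in PBS with 0.1% Tween80 and 20% DMSO. Blood drawn into heparinized tubes at 0, 0.25, 0.5, 1, 2, 4, 8 and 24 h. Plasma measured by LC-MS/MS against an internal standard. Parameters from non-compartmental analysis.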

[13] = read-out: LC50 (the source's name)

Cc1ccc(C)c(COc2cc(NC(=O)c3ccc4c(c3)OCO4)ccc2N(C)S(C)(=O)=O)c1
Activity (SK-BR-3 [1]): 14.61%
growth inhibition (GI) (OVCAR-5): Dose-dependent effect
GI50 (OVCAR-5; OVCAR-5, 48 h): 538 nM
TGI (OVCAR-5; OVCAR-5, 48 h): > 100 µM
Activity (SK-BR-3 [2]): 9.71%
Activity (SK-BR-3 [3]): 6.36%
growth inhibition (GI) (SF-539): Dose-dependent effect
GI50 (SF-539; SF-539, 48 h): 125 nM
CC50 (SF-539; SF-539, 48 h, read-out: LC50 (the source's name)): > 100 µM
Activity (HT-29 [4]): Active
growth inhibition (GI) (UACC-257): Dose-dependent effect
GI50 (UACC-257; UACC-257, 48 h): 144 nM
TGI (UACC-257; UACC-257, 48 h): > 100 µM
CC50 (UACC-257; UACC-257, 48 h, read-out: LC50 (the source's name)): > 100 µM
growth inhibition (GI) (RXF 393): Dose-dependent effect
GI50 (RXF 393; RXF 393, 48 h): 128 nM
TGI (RXF 393; RXF 393, 48 h): 403 nM
growth inhibition (GI) (DU-145): Dose-dependent effect
GI50 (DU-145; DU-145, 48 h): 159 nM
TGI (DU-145; DU-145, 48 h): 457 nM
CC50 (DU-145; DU-145, 48 h, read-out: LC50 (the source's name)): > 100 µM
Activity (SK-BR-3 [5]): 63.55%
IC50 (HT-29 [6]): 460 nM
growth inhibition (GI) (CAKI-1): Dose-dependent effect
TGI (CAKI-1; CAKI-1, 48 h): > 100 µM
CC50 (CAKI-1; CAKI-1, 48 h, read-out: LC50 (the source's name)): > 100 µM
GI50 (Malme-3M): 229 nM
TGI (Malme-3M): > 100 µM
growth inhibition (GI) (Malme-3M): Dose-dependent effect
CC50 (Malme-3M; [13]): > 100 µM
growth inhibition (GI) (786-0): Dose-dependent effect
GI50 (786-0; 786-0, 48 h): 191 nM
TGI (786-0; 786-0, 48 h): 1110 nM
CC50 (786-0; 786-0, 48 h, read-out: LC50 (the source's name)): > 100 µM
growth inhibition (GI) (KM12): Dose-dependent effect
GI50 (KM12; KM12, 48 h): 85.5 nM
TGI (KM12; KM12, 48 h): 1130 nM
CC50 (KM12; KM12, 48 h, read-out: LC50 (the source's name)): > 100 µM
Activity (SK-BR-3 [7]): 15.84%
GI50 (NCI/ADR-RES): 56.2 nM
TGI (NCI/ADR-RES): 407 nM
growth inhibition (GI) (NCI/ADR-RES): Dose-dependent effect
CC50 (NCI/ADR-RES; [13]): > 100 µM
GI50 (T47D): 682 nM
TGI (T47D): > 100 µM
growth inhibition (GI) (T47D): Dose-dependent effect
CC50 (T47D; [13]): > 100 µM
Activity (SK-BR-3 [8]): 9.76%
Activity (SK-BR-3 [9]): 28.14%
Activity (SK-BR-3 [10]): 16.49%
Activity (HT-29 [11]): Active
AUC(0-t) [12]: 16300 ng·h/mL
